Activity calls are given as the source filed them. No cut-off for these calls is given here.
What was measured:
Aorta = experiment: Inhibition of noradrenaline-induced vasoconstriction in Wistar rat endothelium-denuded thoracic aortic ring at 1 mM after 20 mins; type: functional, tissue-based
Summary of the method: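 Endothelium-denuded rat aortic rings preincubated with test agent, NaHS or vehicle, then given cumulative noradrenaline. Contraction expressed as % of a prior response to 60 mM KCl.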

[1] = Activation of KATP channel in HASMC assessed as membrane hyperpolarization at 1 mM using DiBac4(3) dye by spectrofluorimetric analysis relative to LCRK; conditions: Homo sapiens
Summary of the method: (§1)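 Cultured human aortic smooth muscle cells; membrane potential followed as change in relative fluorescence of a potential-sensitive dye. Test agent added at increasing concentrations up to 1 mM. Response expressed as % of maximal hyperpolarization produced by levcromakalim 10 μM (reference KATP opener). Mean with SEM.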

Rattus norvegicus = experiment: Reduction of systolic blood pressure in rat at 0.1 mg/kg, po (reference value: 102% +/- 1%); type: functional, Artery; set-up: scale not given: the % may be the effect or the level left
[2] = Induction of H2S release in Tyrode buffer after 15 mins; type: physicochemical; conditions: 0.25 h
Summary of the method: (§2)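 Incubation in Tyrode buffer, the medium used for functional tests, with or without rat aortic ring tissue. No L-cysteine or glutathione added. H2S recorded continuously by amperometry; concentration reported 15 min after addition. Mean with SEM.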

[3] = Induction of H2S release in Tyrode buffer in presence of Wistar rat endothelium-denuded thoracic aortic ring; type: functional; conditions: TDE = time-dependent effect; summary of the method: as §2
[4] = Activation of KATP channel in HASMC assessed as membrane hyperpolarization using DiBac4(3) dye by spectrofluorimetric analysis relative to LCRK; conditions: Homo sapiens; summary of the method: as §1
[5] = Induction of H2S release in PBS buffer 10x at pH 7.4 at 1 mM in presence of glutathione; type: physicochemical; conditions: pH 7.4, 1000 µM
Summary of the method: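 Release measured amperometrically in assay buffer (pH 7.4, 35–37 °C), test agent 1 mM, with reduced glutathione added as the thiol. Continuous H2S–time curves recorded. Mean with SEM.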

Structure (SMILES)	inhibition (Aorta)	Activity [1]	Activity (Rattus norvegicus)	Activity [2]	Activity [3]	Activity [4]	Activity [5]
NC(=S)c1ccc(O)cc1	Active	79%	89%	0.24 µM	tde	Dose-dependent effect	Active
[Na+].[SH-] [SODIUM HYDROSULFIDE]	Active	52%	91%				

Reference: ChEMBL document CHEMBL2440038, “Arylthioamides as H2S Donors: l-Cysteine-Activated Releasing Properties and Vascular Effects in Vitro and in Vivo” (ACS Med Chem Lett, 2013)
